ChEMBL document CHEMBL1649438, “Activities of ceftobiprole and other cephalosporins against extracellular and intracellular (THP-1 macrophages and keratinocytes) forms of methicillin-susceptible and methicillin-resistant Staphylococcus aureus” (Antimicrob Agents Chemother, 2009)
≈ marks a conversion by molar mass, not a printed value.

Assays:
Staphylococcus aureus [1] = assay: Antimicrobial activity against hospital-acquired vancomycin-intermediate Staphylococcus aureus NRS126 infected in human THP-1 cells assessed as change in bacterial count after 24 hrs; assay type: functional, organism-based; details: NRS126, THP-1, 24 h
Outline: (§1)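 THP-1 macrophages infected as described previously, with a postphagocytosis inoculum of 1.5 × 10⁶ to 3.0 × 10⁶ CFU/mg cell protein. Cells were exposed 24 h to increasing extracellular antibiotic concentrations. Response is the change in log10 CFU/mg protein from the inoculum (n = 3), fitted to a Hill function. E0 and Emax were extrapolated to infinitely low and high concentrations. EC50 and static concentration (graphical interpolation) are expressed as multiples of the broth MIC at pH 5.5 or 7.4.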

Staphylococcus aureus [2] = assay: Antimicrobial activity against Panton-valentine leucocidin-positive community-acquired methicillin-resistant Staphylococcus aureus NRS192 infected in human THP-1 cells assessed as bacterial count per mg of cell protein at low extracellular compound concentration after 24 hrs; assay type: functional
Outline: (§2)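 THP-1 human macrophages infected with S. aureus (postphagocytosis inoculum 1.5 × 10^6 to 3.0 × 10^6 CFU/mg cell protein), then incubated 24 h with increasing extracellular antibiotic concentrations. Change in log10 CFU/mg cell protein from the postphagocytosis inoculum, n = 3. Hill function fitted on log-transformed data. Low-concentration value (E0) and high-concentration value (Emax) are extrapolated. Where a pH is given, concentrations are expressed as multiples of the broth MIC at that pH.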

Staphylococcus aureus [3] = assay: Antimicrobial activity against Panton-valentine leucocidin-positive community-acquired methicillin-resistant Staphylococcus aureus N4042228 infected in human THP-1 cells assessed as bacterial count per mg of cell protein at high extracellular compound concentration after 24 hrs; assay type: functional; outline: as §2
Staphylococcus aureus [4] = assay: Antimicrobial activity against Panton-valentine leucocidin-positive community-acquired methicillin-resistant Staphylococcus aureus N4090440 infected in human THP-1 cells assessed as bacterial count per mg of cell protein at low extracellular compound concentration after 24 hrs at pH 5.5; assay type: functional; details: pooled result: one value given for 6 cell lines, strains, targets or settings; outline: as §2
Staphylococcus aureus [5] = assay: Antimicrobial activity against Panton-valentine leucocidin-positive community-acquired methicillin-resistant Staphylococcus aureus N4090440 infected in human THP-1 cells assessed as bacterial count per mg of cell protein at high extracellular compound concentration after 24 hrs at pH 5.5; assay type: functional; outline: as §2
Staphylococcus aureus [6] = assay: Antimicrobial activity against Panton-valentine leucocidin-positive community-acquired methicillin-resistant Staphylococcus aureus STA 44 infected in human THP-1 cells assessed as bacterial count per mg of cell protein at high extracellular compound concentration after 24 hrs at pH 5.5; assay type: functional; outline: as §2
Staphylococcus aureus [7] = assay: Bacteriostatic activity against Panton-valentine leucocidin-positive community-acquired methicillin-resistant Staphylococcus aureus STA 44 infected in human THP-1 cells assessed as change in bacterial count after 24 hrs at pH 5.5; assay type: functional; outline: as §1
Staphylococcus aureus [8] = assay: Antimicrobial activity against Panton-valentine leucocidin-positive community-acquired methicillin-resistant Staphylococcus aureus isolate MEH2225605 infected in human THP-1 cells assessed as change in bacterial count after 24 hrs at pH 5.5; assay type: functional, organism-based; details: isolate MEH2225605, THP-1, 24 h; outline: as §2
Staphylococcus aureus [9] = assay: Bacteriostatic activity against Panton-valentine leucocidin-positive community-acquired methicillin-resistant Staphylococcus aureus isolate MEH2225605 infected in human THP-1 cells assessed as change in bacterial count after 24 hrs at pH 5.5; assay type: functional; outline: as §1
Staphylococcus aureus [10] = assay: Antimicrobial activity against methicillin-susceptible Staphylococcus aureus ATCC 11632 infected in human THP-1 cells assessed as bacterial count per mg of cell protein at high extracellular compound concentration after 24 hrs at pH 5.5; assay type: functional
Outline: (§3)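 Human THP-1 macrophage-like cells were infected with S. aureus to a postphagocytosis inoculum of 1.5 × 10^6 to 3.0 × 10^6 CFU/mg cell protein. Cells were then exposed 24 h to increasing extracellular antibiotic concentrations. Response was the log10 CFU change per mg protein from the postphagocytosis inoculum, n = 3. A Hill function was fitted on log-transformed axes. E0 and Emax were extrapolated to infinitely low and high concentrations. Cs was read by graphical interpolation. Concentrations were expressed as multiples of the broth MIC at pH 5.5 or pH 7.4.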

Staphylococcus aureus [11] = assay: Bacteriostatic activity against methicillin-susceptible Staphylococcus aureus NRS52 infected in human THP-1 cells assessed as change in bacterial count after 24 hrs at pH 5.5; assay type: functional; outline: as §3
Staphylococcus aureus [12] = assay: Antimicrobial activity against hospital-acquired vancomycin-intermediate Staphylococcus aureus NRS18 infected in human THP-1 cells assessed as change in bacterial count after 24 hrs at pH 5.5; assay type: functional, organism-based; details: NRS18, THP-1, 24 h; outline: as §1
Staphylococcus aureus [13] = assay: Antimicrobial activity against hospital-acquired methicillin-resistant Staphylococcus aureus ATCC 33591 infected in human THP-1 cells assessed as change in bacterial count after 24 hrs at pH 7.4; assay type: functional, organism-based; details: ATCC 33591, THP-1, 24 h; outline: as §1
Staphylococcus aureus [14] = assay: Antimicrobial activity against hospital-acquired vancomycin-intermediate Staphylococcus aureus NRS18 infected in human THP-1 cells assessed as bacterial count per mg of cell protein at high extracellular compound concentration after 24 hrs at pH 7.4; assay type: functional; outline: as §3
Staphylococcus aureus [15] = assay: Antimicrobial activity against hospital-acquired vancomycin-intermediate Staphylococcus aureus NRS126 infected in human THP-1 cells assessed as change in bacterial count after 24 hrs at pH 7.4; assay type: functional, organism-based; details: NRS126, THP-1, 24 h; outline: as §1
Staphylococcus aureus [16] = assay: Antimicrobial activity against methicillin-susceptible Staphylococcus aureus ATCC 25923 infected in human keratinocytes assessed as bacterial count per mg of cell protein at low extracellular compound concentration after 24 hrs; assay type: functional
Outline: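 Primary human skin keratinocytes were grown in defined keratinocyte serum-free medium and infected with S. aureus to 1.5 × 10^6 to 3.0 × 10^6 CFU/mg cell protein. Cells were exposed 24 h to increasing extracellular concentrations. Response was the log10 CFU change from the postphagocytosis inoculum, fitted by a Hill equation with slope 1. Cs is the concentration giving CFU equal to the original inoculum, found by graphical interpolation.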

Staphylococcus aureus [17] = assay: Bacteriostatic activity against methicillin-resistant Staphylococcus aureus ATCC 33591 infected in human keratinocytes assessed as change in bacterial count after 24 hrs; assay type: functional
Outline: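 Primary human skin keratinocytes were grown in defined keratinocyte serum-free medium, infected, then incubated 24 h with increasing extracellular drug concentrations. Response was the change in log10 CFU/mg cell protein versus the post-phagocytosis inoculum, fitted to a Hill equation with slope factor 1. Static concentration (mg/liter, total drug) was taken by graphical interpolation where CFU equalled the original inoculum.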

Staphylococcus aureus [18] = assay: Antimicrobial activity against methicillin-susceptible Staphylococcus aureus NRS52 infected in human THP-1 cells assessed as bacterial count per mg of cell protein at low extracellular compound concentration after 24 hrs; assay type: functional; outline: as §3
Staphylococcus aureus [19] = assay: Antimicrobial activity against methicillin-susceptible Staphylococcus aureus NRS52 infected in human THP-1 cells assessed as bacterial count per mg of cell protein at high extracellular compound concentration after 24 hrs; assay type: functional; outline: as §1
Staphylococcus aureus [20] = assay: Antimicrobial activity against methicillin-susceptible Staphylococcus aureus NRS52 infected in human THP-1 cells assessed as change in bacterial count after 24 hrs; assay type: functional, organism-based; details: NRS52, THP-1, 24 h; outline: as §1
Staphylococcus aureus [21] = assay: Antimicrobial activity against hospital-acquired methicillin-resistant Staphylococcus aureus […] infected in human THP-1 cells assessed as bacterial count per mg of cell protein at low extracellular compound concentration after 24 hrs; assay type: functional; outline: as §1
Staphylococcus aureus [22] = assay: Antimicrobial activity against hospital-acquired methicillin-resistant Staphylococcus aureus […] infected in human THP-1 cells assessed as bacterial count per mg of cell protein at high extracellular compound concentration after 24 hrs; assay type: functional; outline: as §1

Nc1nc(/C(=N/O)C(=O)N[C@@H]2C(=O)N3C(C(=O)O)=C(/C=C4\CCN([C@@H]5CCNC5)C4=O)CS[C@H]23)ns1 [CEFTOBIPROLE]
EC50 (Staphylococcus aureus [1]): 0.23 µg/mL (≈ 0.43 µM) | log10cfu (Staphylococcus aureus [2]): 2.68 | log10cfu (Staphylococcus aureus [3]): -1.12 | log10cfu (Staphylococcus aureus [4]): 2.78 | log10cfu (Staphylococcus aureus [5]): -1.02 | log10cfu (Staphylococcus aureus [6]): -1.02 | Activity (Staphylococcus aureus [7]): 1.45 × MIC | EC50 (Staphylococcus aureus [8]): 0.54 × MIC | Activity (Staphylococcus aureus [9]): 1.45 × MIC | log10cfu (Staphylococcus aureus [10]): 1.04 | Activity (Staphylococcus aureus [11]): 1.19 × MIC | EC50 (Staphylococcus aureus [12]): 0.77 ×MIC | EC50 (Staphylococcus aureus [13]): 0.28 ×MIC | log10cfu (Staphylococcus aureus [14]): -0.99 | EC50 (Staphylococcus aureus [15]): 0.28 ×MIC | log10cfu (Staphylococcus aureus [16]): 2.48 | Activity (Staphylococcus aureus [17]): 1.95 mg/L | log10cfu (Staphylococcus aureus [18]): 2.89 | log10cfu (Staphylococcus aureus [19]): -1.01 | EC50 (Staphylococcus aureus [20]): 0.19 µg/mL (≈ 0.355 µM) | log10cfu (Staphylococcus aureus [21]): 2.46 | log10cfu (Staphylococcus aureus [22]): -0.9
